Experimental data published in ChEMBL document CHEMBL4364340, “Discovery of N-(1-Acryloylazetidin-3-yl)-2-(1H-indol-1-yl)acetamides as Covalent Inhibitors of KRASG12C” (ACS Med Chem Lett, 2019).
Values after ≈ are worked out from the molar mass of the structure shown.

How the values were obtained:
[1] = tested on: GTPase KRas (Homo sapiens), P01116 [G12C]; assay: Inhibition of KRAS G12C mutant (unknown origin) at 10 uM incubated for 20 hrs in presence of GDP by rapidfire mass spectrometry analysis relative to control
Outline: (§1)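 GDP-bound KRASG12C (2 μM) incubated with 10 μM compound. Intact-protein mass spectrometry quantifies relative % covalent adduct at Cys12 at the stated time point.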

[2] = tested on: GTPase KRas (Homo sapiens), P01116 [G12C]; assay: Inhibition of KRAS G12C mutant (unknown origin) at 10 uM incubated for 2 hrs in presence of GDP by rapidfire mass spectrometry analysis relative to control; outline: as §1
[3] = tested on: GTPase KRas (Homo sapiens), P01116 [G12C]; assay: Inhibition of KRAS G12C mutant (unknown origin) at 10 uM incubated for 0.2 hrs in presence of GDP by rapidfire mass spectrometry analysis relative to control; outline: as §1
[4] = tested on: GTPase KRas (Homo sapiens), P01116 [G12C]; assay: Inhibition of KRAS G12C mutant (unknown origin) assessed as pseudo first order rate constant incubated for 0.02 to 20 hrs in presence of GDP by rapidfire mass spectrometry analysis
Outline: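 GDP-bound KRASG12C (2 μM) with 10 μM compound. Intact-protein MS measures covalent adduct at Cys12 after 0.02, 0.2, 2 and 20 h. Conversions between 10% and 90% are converted to kobs/[I] (M–1 s–1) under pseudo-first-order kinetics.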

[5] = Half life of compound in phosphate buffer at pH 7.4 in presence of GSH by LC/MS analysis; assay type: physicochemical; settings: phosphate buffer with GSH
Outline: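 Intrinsic thiol reactivity toward 5 mM glutathione. Half-life is taken from the rate at which parent compound disappears.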

[6] = molecular target: GTPase KRas (Homo sapiens, UniProt P01116, G12C); assay: Inhibition of KRAS G12C mutant in human MIAPaCa2 cells assessed as reduction in EGF-induced ERK1/2 phosphorylation incubated for 4 hrs followed by EGF addition by luminescence based assay; assay type: cell-based
[7] = Half-life in mouse at 10 mg/kg, po; assay type: ADME, organism-based; settings: in vivo
Outline: (§2)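 Mouse and rat PK: single 1 mg/kg iv dose given in 100% DMSO, and 10 mg/kg po dose given in 1% Tween 80, 2% HPMC, 97% water.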

[8] = Clearance in mouse at […]; assay type: ADME, organism-based; settings: in vivo; outline: as §2
[9] = Plasma protein binding in mouse assessed as unbound fraction at 5 uM by ultracentrifugation method; assay type: ADME, cell-free
Outline: (§3)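 Plasma protein binding measured by ultracentrifugation, compound at 5 μM.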

[10] = Solubility of compound in FASIIF measured after 72 hrs by HPLC; assay type: physicochemical; settings: FaSSIF
Outline: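 Solubility in fasted-state simulated intestinal fluid, measured by HPLC after equilibration at room temperature for 72 h.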

[11] = tested on: A549; assay: Cytotoxicity against human A549 cells assessed as reduction in cell viability measured after 72 hrs by Celltiter-Glo luminescent cell viability assay; assay type: functional, cell-based; settings: A549, 72 h
Outline: (§4)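 Cell viability in MIA PaCa-2 (KRAS p.G12C) or A549 (KRAS p.G12S) cells, read by CellTiter-Glo luminescence.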

[12] = tested on: MIA PaCa-2; assay: Cytotoxicity against human MIAPaCa2 cells assessed as reduction in cell viability measured after 72 hrs by Celltiter-Glo luminescent cell viability assay; assay type: functional, cell-based; settings: MIA PaCa-2, 72 h; outline: as §4
[13] = Intrinsic clearance in mouse liver microsomes at 1 uM measured after 30 mins in presence of NADPH by LC-MS analysis; assay type: ADME, Microsome; settings: read-out: CLH
[14] = tested on: GTPase KRas (Homo sapiens), P01116 [G12C]; assay: Inhibition of KRAS G12C mutant (unknown origin) at 10 uM incubated for 0.02 hrs in presence of GDP by rapidfire mass spectrometry analysis relative to control
Outline: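 Intact-protein mass spectrometry of covalent adduct formation at Cys12 of GDP-bound KRASG12C. Test compound at 10 μM, with read-outs at 0.02, 0.2, 2 and 20 h. Values are the relative % of protein bound, measured directly under pseudo-first-order conditions. Earlier incubations in the paper used 2 μM protein.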

[15] = Intrinsic clearance in human liver microsomes at 1 uM measured after 30 mins in presence of NADPH by LC-MS analysis; assay type: ADME, Microsome; settings: read-out: CLH
[16] = Volume of distribution at steady state in mouse at […]; assay type: ADME, organism-based; settings: in vivo; outline: as §2
[17] = Plasma protein binding in human assessed as unbound fraction at 5 uM by ultracentrifugation method; assay type: ADME, cell-free; outline: as §3
[18] = Plasma protein binding in rat assessed as unbound fraction at 5 uM by ultracentrifugation method; assay type: ADME, cell-free; outline: as §3
[19] = Oral bioavailability in mouse at 10 mg/kg; assay type: ADME, organism-based; settings: in vivo; outline: as §2
[20] = Hepatic intrinsic clearance in rat hepatocytes assessed per 10^6 cells at 0.5 uM after 60 mins; assay type: ADME, cell-based, Hepatocyte; settings: read-out: CLH
Outline: (§5)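 Intrinsic clearance in mouse, rat or human hepatocytes. Compound at 0.5 μM, 0.5 million cells/mL, incubated 60 min.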

[21] = Clearance in rat at […]; assay type: ADME, organism-based; settings: in vivo; outline: as §2
[22] = Intrinsic clearance in rat liver microsomes at 1 uM measured after 30 mins in presence of NADPH by LC-MS analysis; assay type: ADME, Microsome; settings: read-out: CLH
[23] = Half-life in rat at 10 mg/kg, po; assay type: ADME, organism-based; settings: in vivo; outline: as §2
[24] = Hepatic intrinsic clearance in mouse hepatocytes assessed per 10^6 cells at 0.5 uM after 60 mins; assay type: ADME, cell-based, Hepatocyte; settings: read-out: CLH; outline: as §5
[25] = Oral bioavailability in rat at 10 mg/kg; assay type: ADME, organism-based; settings: in vivo; outline: as §2
[26] = Volume of distribution at steady state in rat at […]; assay type: ADME, organism-based; settings: in vivo; outline: as §2
[27] = Hepatic intrinsic clearance in human hepatocytes assessed per 10^6 cells at 0.5 uM after 60 mins; assay type: ADME, cell-based, Hepatocyte; settings: read-out: CLH; outline: as §5
[28] = molecular target: GTPase KRas (Homo sapiens, UniProt P01116, C118A/G12C); assay: Inhibition of GDP bound N terminal His-tagged KRAS G12C/C118A mutant (unknown origin) (1 to 169 residues) assessed as reduction in SOS-mediated guanine nucleotide exchange preincubated for 2 hrs followed by addition of SOS and GTP and measured after 1 hr by alphascreen assay
Outline: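 Inhibitor preincubated with protein 2 h, then SOS1 and GTP added to exchange GTP into the nucleotide site. GTP loading read as proximity of RAF Ras-binding domain, which binds only active KRAS. IC50 from dose response.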

SMILES: C=CC(=O)N1CC(NC(=O)Cn2cc(C(=O)N3CCc4cc(F)ccc4C3)c3cc(Br)ccc32)C1
- inhibition [1]: 100%
- inhibition [2]: 100%
- inhibition [3]: 86%
- K [4]: 326 M⁻¹ s⁻¹
- half-life [5]: 1.67 h

SMILES: C=CC(=O)N1CC(NC(=O)Cn2c(C)c(C(=O)N3CCc4c(cccc4OC)C3)c3cc(Cl)ccc32)C1
- inhibition [1]: 100%
- IC50 [6]: 3550 nM
- inhibition [2]: 100%
- inhibition [3]: 34%
- K [4]: 69 M⁻¹ s⁻¹
- half-life [5]: 1.67 h

SMILES: C=CC(=O)N1CC(NC(=O)Cn2cc(C(=O)N3CCc4c(cccc4OC)C3)c3cc(Br)cc(C)c32)C1
- inhibition [1]: 100%
- inhibition [2]: 100%
- inhibition [3]: 100%
- K [4]: > 400 M⁻¹ s⁻¹
- half-life [5]: 1.67 h

SMILES: C=CC(=O)N1CC(NC(=O)Cn2c(C3CC3)c(C(=O)N3CCc4c(cccc4OC)C3)c3cc(Cl)cc(C)c32)C1
- half-life [7]: 0.9 h
- CL/F [8]: 107 mL/min/kg
- fraction unbound at 5 µM [9]: 0.02
- solubility at 72 h [10]: 252 µM (≈ 141 µg/mL)
- IC50 [11]: 9330 nM
- IC50 [12]: 67 nM
- microsomal CLint at 1 µM [13]: 708 µL/min/mg
- inhibition [14]: 69%
- inhibition [1]: 100%
- microsomal CLint at 1 µM [15]: 161 µL/min/mg
- Vdss [16]: 2.9 L/kg
- inhibition [2]: 100%
- fraction unbound at 5 µM [17]: 0.04
- fraction unbound at 5 µM [18]: 0.02
- bioavailability [19]: 8%
- inhibition [3]: 94%
- K [4]: 2640 M⁻¹ s⁻¹
- hepatocyte CLint at 0.5 µM [20]: 293 µL/min/1e6 cells
- CL/F [21]: 65 mL/min/kg
- microsomal CLint at 1 µM [22]: 197 µL/min/mg
- half-life [23]: 0.7 h
- hepatocyte CLint at 0.5 µM [24]: 228 µL/min/1e6 cells
- half-life [5]: 1.33 h
- bioavailability [25]: < 1%
- Vdss [26]: 2.6 L/kg
- hepatocyte CLint at 0.5 µM [27]: 53 µL/min/1e6 cells

SMILES: C=CC(=O)N1CC(NC(=O)Cn2c(C3CC3)c(C(=O)N3CCc4c(cccc4OC)C3)c3cc(Br)ccc32)C1
- inhibition [14]: 35%
- IC50 [6]: 604 nM
- inhibition [2]: 100%
- inhibition [3]: 90%
- K [4]: 549 M⁻¹ s⁻¹
- half-life [5]: 1.67 h

SMILES: C=CC(=O)N1CC(NC(=O)Cn2ccc3cc(Br)ccc32)C1
- IC50 [28]: > 250000 nM
- inhibition [1]: 67%
- inhibition [2]: 14%
- K [4]: 2 M⁻¹ s⁻¹
- half-life [5]: 1.67 h

SMILES: C=CC(=O)N1CC(NC(=O)Cn2cc(C(=O)NCCc3ccccc3)c3cc(Br)ccc32)C1
- inhibition [1]: 100%
- inhibition [2]: 59%
- K [4]: 12 M⁻¹ s⁻¹
- half-life [5]: 1.67 h

SMILES: C=CC(=O)N1CC(NC(=O)Cn2c(C)c(C(=O)N3CCc4c(cccc4OC)C3)c3cc(Br)cc(C)c32)C1
- IC50 [6]: 299 nM
- inhibition [2]: 100%
- inhibition [3]: 39%
- K [4]: 83 M⁻¹ s⁻¹
- half-life [5]: 1.67 h

SMILES: C=CC(=O)N1CC(NC(=O)COc2ccc(Br)cc2C(=O)N2CC=C(c3ccccc3)C2)C1
- IC50 [28]: 2780 nM
- IC50 [6]: 11300 nM
- K [4]: 26 M⁻¹ s⁻¹
- half-life [5]: 1.67 h

SMILES: C=CC(=O)N1CC(NC(=O)Cn2cc(C(=O)N3CCc4ccccc4C3)c3cc(Br)ccc32)C1
- inhibition [14]: 0%
- inhibition [1]: 100%
- inhibition [2]: 100%
- inhibition [3]: 100%
- K [4]: 308 M⁻¹ s⁻¹
- half-life [5]: 1.67 h

SMILES: C=CC(=O)N1CC(NC(=O)COc2ccc(Br)cc2)C1
- K [4]: 0.3 M⁻¹ s⁻¹

SMILES: C=CC(=O)N1CC(NC(=O)Cn2cc(C(=O)N3CCc4cc(Cl)ccc4C3)c3cc(Br)ccc32)C1
- inhibition [1]: 100%
- inhibition [2]: 100%
- inhibition [3]: 55%
- K [4]: 132 M⁻¹ s⁻¹
- half-life [5]: 1.67 h

SMILES: C=CC(=O)N1CC(NC(=O)Cn2cc(C(=O)NCc3ccccc3)c3cc(Br)ccc32)C1
- inhibition [1]: 93%
- inhibition [2]: 29%
- K [4]: 5 M⁻¹ s⁻¹
- half-life [5]: 1.67 h

SMILES: C=CC(=O)N1CC(NC(=O)Cn2cc(C(=O)N3CCc4c(F)cccc4C3)c3cc(Br)ccc32)C1
- inhibition [1]: 100%
- inhibition [2]: 100%
- inhibition [3]: 77%
- K [4]: 247 M⁻¹ s⁻¹
- half-life [5]: 1.67 h

SMILES: C=CC(=O)N1CC(NC(=O)COc2ccc(Br)cc2NC(=O)c2cc(C)no2)C1
- inhibition [1]: 63%
- inhibition [2]: 11%
- K [4]: 2 M⁻¹ s⁻¹

SMILES: C=CC(=O)N1CC(NC(=O)Cn2cc(C(=O)N3CCc4c(cccc4OC)C3)c3cc(Br)ccc32)C1
- inhibition [14]: 13%
- inhibition [1]: 100%
- IC50 [6]: 11400 nM
- inhibition [2]: 100%
- inhibition [3]: 92%
- K [4]: 230 M⁻¹ s⁻¹
- half-life [5]: 1.67 h

SMILES: C=CC(=O)N1CC(NC(=O)Cn2c(C)c(C(=O)N3CCc4c(cccc4OC)C3)c3cc(Br)ccc32)C1
- inhibition [14]: 14%
- inhibition [1]: 100%
- IC50 [6]: 1680 nM
- inhibition [2]: 100%
- inhibition [3]: 91%
- K [4]: 256 M⁻¹ s⁻¹
- half-life [5]: 1.67 h

SMILES: C=CC(=O)N1CC(NC(=O)Cn2c(C)c(C(=O)N3CCc4c(cccc4OC)C3)c3cc(Cl)cc(C)c32)C1
- inhibition [14]: 40%
- inhibition [1]: 100%
- inhibition [2]: 100%
- inhibition [3]: 85%
- K [4]: 583 M⁻¹ s⁻¹
- half-life [5]: 1.67 h

SMILES: C=CC(=O)N1CC(NC(=O)Cn2cc(C(=O)N3CCc4c(Cl)cccc4C3)c3cc(Br)ccc32)C1
- inhibition [1]: 100%
- inhibition [2]: 100%
- inhibition [3]: 67%
- K [4]: 188 M⁻¹ s⁻¹
- half-life [5]: 1.67 h

SMILES: C=CC(=O)N1CC(NC(=O)Cn2cc(C(=O)N(C)Cc3ccccc3)c3cc(Br)ccc32)C1
- inhibition [1]: 100%
- inhibition [2]: 35%
- K [4]: 6 M⁻¹ s⁻¹
- half-life [5]: 1.67 h
